Measured values published in ChEMBL document CHEMBL3286335, “Synthesis of 2,3,6-trideoxy sugar triazole hybrids as potential new broad spectrum antimicrobial agents” (Eur J Med Chem, 2014).
Converted amounts (≈) assume the structure as drawn.

Legend:
Candida albicans = test: Antimicrobial activity against Candida albicans after 48 hrs by microbroth dilution method; assay type: functional
Method in brief: (§1)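 Broth microdilution per NCCLS guidelines. Bacteria in Mueller-Hinton broth; fungi in MOPS-buffered RPMI 1640. Test compounds at 50-0.36 µg/mL, standard drugs over 32-0.0018 µg/mL. Inoculum 1-5 × 10^3 cells/mL, 35 °C in a moist chamber. A492 read at 24 h for bacteria, 48 h for C. albicans, 72 h for A. fumigatus, C. neoformans and S. schenckii, 96 h for T. mentagrophytes. MIC taken as 90% growth inhibition relative to growth control.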

Aspergillus fumigatus = test: Antimicrobial activity against Aspergillus fumigatus after 72 hrs by microbroth dilution method; assay type: functional; method in brief: as §1
[1] = test system: Trichophyton mentagrophytes; test: Antimicrobial activity against Trichophyton mentagrophytes after 96 hrs by microbroth dilution method; assay type: functional; method in brief: as §1
Sporothrix schenckii = test: Antimicrobial activity against Sporothrix schenckii after 72 hrs by microbroth dilution method; assay type: functional; method in brief: as §1
Cryptococcus neoformans = test: Antimicrobial activity against Cryptococcus neoformans after 72 hrs by microbroth dilution method; assay type: functional; method in brief: as §1
Staphylococcus aureus [2] = test: Antimicrobial activity against Staphylococcus aureus ATCC 25923 after 24 hrs by microbroth dilution method; assay type: functional; details: ATCC 25923, 24 h; method in brief: as §1
Staphylococcus aureus [3] = test: Antimicrobial activity against vancomycin-resistant Staphylococcus aureus after 24 hrs by microbroth dilution method; assay type: functional
Method in brief: (§2)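 Microbroth dilution in Mueller Hinton broth, following NCCLS guidelines. Test compounds were run at 50-0.36 µg/mL against an initial inoculum of 1-5 × 10^3 cells/mL. Plates were incubated in a moist chamber at 35 °C, and absorbance at 492 nm was read after 24 h. MIC was taken as 90% growth inhibition relative to the growth control.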

Staphylococcus aureus [4] = test: Antimicrobial activity against methicillin-resistant Staphylococcus aureus after 24 hrs by microbroth dilution method; assay type: functional; method in brief: as §2
Escherichia coli = test: Antimicrobial activity against Escherichia coli ATCC 9637 after 24 hrs by microbroth dilution method; assay type: functional; details: ATCC 9637, 24 h; method in brief: as §1
Klebsiella pneumoniae = test: Antimicrobial activity against Klebsiella pneumoniae ATCC 27736 after 24 hrs by microbroth dilution method; assay type: functional; details: ATCC 27736, 24 h; method in brief: as §1
Pseudomonas aeruginosa = test: Antimicrobial activity against Pseudomonas aeruginosa ATCC BAA-427 after 24 hrs by microbroth dilution method; assay type: functional; details: ATCC BAA-427, 24 h; method in brief: as §1
L929 [5] = test: Cytotoxicity against mouse L929 cells assessed as change in morphology at MIC after 24 hrs using Giemsa staining by phase contrast microscopy; assay type: cell-based; details: l929, 24 h
Method in brief: (§3)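 Mouse fibroblast L929 cells grown in DMEM with 10% FBS and antibiotic/antimycotic at 37 °C, 5% CO2. Medium switched to serum-free DMEM at 90% confluency, then compounds added (DMSO stocks) for 24 h. Cells fixed, stained with Giemsa for 30 min at 37 °C, washed with PBS, air dried and examined by phase-contrast microscopy.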

L929 [6] = test: Cytotoxicity against mouse L929 cells assessed as change in morphology at 50 ug/ml after 24 hrs using Giemsa staining by phase contrast microscopy; assay type: cell-based; details: l929, 24 h; method in brief: as §3
L929 [7] = test: Cytotoxicity against mouse L929 cells assessed as reduction in cell viability after 24 hrs by MTT assay; assay type: cell-based; details: l929, 24 h
Method in brief: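 L929 fibroblasts in DMEM with 10% FBS at 37 °C, 5% CO2. Seeded at 1×10^3 cells per well, switched to serum-free DMEM at 90% confluency. Compounds from 1 mg/mL DMSO stocks tested at nine twofold dilutions for 24 h. MTT readout: viability = (A570−A630) sample / (A570−A630) control × 100.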

Row | Compound | MIC (Candida albicans) | MIC (Aspergillus fumigatus) | MIC [1] | MIC (Sporothrix schenckii) | MIC (Cryptococcus neoformans) | MIC (Staphylococcus aureus [2]) | MIC (Staphylococcus aureus [3]) | MIC (Staphylococcus aureus [4]) | MIC (Escherichia coli) | MIC (Klebsiella pneumoniae) | MIC (Pseudomonas aeruginosa) | Activity (L929 [5]) | Activity (L929 [6]) | Activity (L929 [7])
1 | OC(Cn1cncn1)(Cn1cncn1)c1ccc(F)cc1F [FLUCONAZOLE] | 1 µg/mL (≈ 3.27 µM) | > 32 µg/mL | 16 µg/mL (≈ 52.2 µM) | 4 µg/mL (≈ 13.1 µM) | 2 µg/mL (≈ 6.53 µM) |  |  |  |  |  |  |  |  | 
2 | CC(C)CCO[C@@H]1C=CC(=O)[C@@H](Cn2cc(-c3ccccn3)nn2)O1 | > 50 µg/mL | > 50 µg/mL | 12.5 µg/mL (≈ 36.5 µM) | 25 µg/mL (≈ 73 µM) | > 50 µg/mL | 6.25 µg/mL (≈ 18.3 µM) | 12.5 µg/mL (≈ 36.5 µM) | 12.5 µg/mL (≈ 36.5 µM) | > 50 µg/mL | 6.25 µg/mL (≈ 18.3 µM) | > 50 µg/mL |  |  | 
3 | CC(C)CCO[C@@H]1C=CC(=O)[C@@H](Cn2cc(CCCN3C(=O)c4ccccc4C3=O)nn2)O1 | 25 µg/mL (≈ 55.2 µM) | > 50 µg/mL | 25 µg/mL (≈ 55.2 µM) | 50 µg/mL (≈ 110 µM) | 50 µg/mL (≈ 110 µM) | 6.25 µg/mL (≈ 13.8 µM) | 25 µg/mL (≈ 55.2 µM) | 25 µg/mL (≈ 55.2 µM) | > 50 µg/mL | > 50 µg/mL | > 50 µg/mL |  |  | 
4 | Nc1nc(=O)[nH]cc1F [FLUCYTOSINE] | 0.25 µg/mL (≈ 1.94 µM) | > 32 µg/mL | > 32 µg/mL | > 32 µg/mL | 0.13 µg/mL (≈ 1.01 µM) |  |  |  |  |  |  |  |  | 
5 | CC(C)CO[C@@H]1C=CC(=O)[C@@H](Cn2cc(CCCCl)nn2)O1 | 50 µg/mL (≈ 153 µM) | > 50 µg/mL | > 50 µg/mL | 50 µg/mL (≈ 153 µM) | > 50 µg/mL | 12.5 µg/mL (≈ 38.1 µM) | > 50 µg/mL | > 50 µg/mL | > 50 µg/mL | 50 µg/mL (≈ 153 µM) | > 50 µg/mL |  |  | 
6 | CC(C)CCO[C@@H]1C=CC(=O)[C@@H](Cn2cc(CCCCl)nn2)O1 | 25 µg/mL (≈ 73.1 µM) | 50 µg/mL (≈ 146 µM) | 50 µg/mL (≈ 146 µM) | 12.5 µg/mL (≈ 36.6 µM) | 50 µg/mL (≈ 146 µM) | 1.56 µg/mL (≈ 4.56 µM) | 6.25 µg/mL (≈ 18.3 µM) | 6.25 µg/mL (≈ 18.3 µM) | 50 µg/mL (≈ 146 µM) | 3.12 µg/mL (≈ 9.13 µM) | 50 µg/mL (≈ 146 µM) | Non-toxic | Toxic | Dose-dependent effect
7 | CN[C@H](CC(C)C)C(=O)N[C@H]1C(=O)N[C@@H](CC(N)=O)C(=O)N[C@H]2C(=O)N[C@H]3C(=O)N[C@H](C(=O)N[C@H](C(=O)O)c4cc(O)cc(O)c4-c4cc3ccc4O)[C@H](O)c3ccc(c(Cl)c3)Oc3cc2cc(c3O[C@@H]2O[C@H](CO)[C@@H](O)[C@H](O)[C@H]2O[C@H]2C[C@](C)(N)[C@H](O)[C@H](C)O2)Oc2ccc(cc2Cl)[C@H]1O [VANCOMYCIN] |  |  |  |  |  | 12.5 µg/mL (≈ 8.63 µM) |  |  | 12.5 µg/mL (≈ 8.63 µM) | 12.5 µg/mL (≈ 8.63 µM) | > 50 µg/mL |  |  | 
8 | Clc1ccc(COC(Cn2ccnc2)c2ccc(Cl)cc2Cl)c(Cl)c1 (stereo not drawn) [MICONAZOLE] | 25 µg/mL (≈ 60.1 µM) | 12.5 µg/mL (≈ 30 µM) | 0.78 µg/mL (≈ 1.87 µM) | 3.12 µg/mL (≈ 7.5 µM) | 12.5 µg/mL (≈ 30 µM) |  |  |  |  |  |  |  |  | 
9 | CN[C@@H]1[C@@H](O)[C@@H](O[C@@H]2[C@@H](O)[C@H](O[C@H]3O[C@H]([C@@H](C)NC)CC[C@H]3N)[C@@H](N)C[C@H]2N)OC[C@]1(C)O [GENTAMICIN C1] |  |  |  |  |  | 0.39 µg/mL (≈ 0.817 µM) | 1.56 µg/mL (≈ 3.27 µM) | 1.56 µg/mL (≈ 3.27 µM) | 1.56 µg/mL (≈ 3.27 µM) | 1.56 µg/mL (≈ 3.27 µM) | 0.39 µg/mL (≈ 0.817 µM) |  |  | 
10 | CCCCCCc1cn(C[C@H]2O[C@H](OCCC(C)C)C=CC2=O)nn1 | > 50 µg/mL | > 50 µg/mL | 12.5 µg/mL (≈ 35.8 µM) | 25 µg/mL (≈ 71.5 µM) | > 50 µg/mL | 3.12 µg/mL (≈ 8.93 µM) | 6.25 µg/mL (≈ 17.9 µM) | 6.25 µg/mL (≈ 17.9 µM) | > 50 µg/mL | 1.56 µg/mL (≈ 4.46 µM) | > 50 µg/mL | Non-toxic | Toxic | Dose-dependent effect
11 | CC(C)CCO[C@@H]1C=CC(=O)[C@@H](Cn2cc(CCn3cc(C4CC4)nn3)nn2)O1 | 50 µg/mL (≈ 125 µM) | > 50 µg/mL | > 50 µg/mL | > 50 µg/mL | 50 µg/mL (≈ 125 µM) | 25 µg/mL (≈ 62.4 µM) | > 50 µg/mL | > 50 µg/mL | > 50 µg/mL | > 50 µg/mL | > 50 µg/mL |  |  | 
12 | CC(C)CCO[C@@H]1C=CC(=O)[C@@H](Cn2ccnn2)O1 | 50 µg/mL (≈ 188 µM) | > 50 µg/mL | > 50 µg/mL | > 50 µg/mL | 50 µg/mL (≈ 188 µM) | 25 µg/mL (≈ 94.2 µM) | > 50 µg/mL | > 50 µg/mL | 50 µg/mL (≈ 188 µM) | > 50 µg/mL | > 50 µg/mL |  |  | 
